Laboratory results as given in ChEMBL document CHEMBL1828628, “Discovery of a tetrahydroisoquinoline-based hydroxamic acid derivative (ZYJ-34c) as histone deacetylase inhibitor with potent oral antitumor activities” (J Med Chem, 2011).
Active and inactive are the calls of the source. The rule behind the calls is not given here.

Experiments:
[1] = target: 72 kDa type IV collagenase (Homo sapiens) (UniProt P08253); experiment: Inhibition of MMP2
H22 = experiment: Antitumor activity against mouse H22 cells xenografted in Kunming mouse assessed as reduction of pulmonary metastatic nodes in lungs at 90 mg/kg, po qd for 14 days; format: functional, organism-based; parameters: dose 90 mg/kg
Mus musculus [2] = experiment: Toxicity in human MDA-MB-231 cells xenografted BALB/c nu mouse assessed as change in body weight at 90 mg/kg, ip qd for 19 days; format: organism-based; parameters: dose 90 mg/kg, route intraperitoneal; settings: in vivo, 456 h
In short: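 Female BALB/c-nu mice, 5–6 weeks old, bearing subcutaneous right-flank xenografts. Mice were randomized 6 per group at about 100 mm3 tumor size. Dosing was oral or intraperitoneal for 19 days; controls received an equal volume of PBS containing DMSO. Body weight was monitored regularly during treatment, and tumors were measured by caliper every three days.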

[3] = target: Aminopeptidase N (Homo sapiens) (UniProt P15144); experiment: Inhibition of aminopeptidase N
Sequence of Aminopeptidase N (Homo sapiens) (P15144 whole entry): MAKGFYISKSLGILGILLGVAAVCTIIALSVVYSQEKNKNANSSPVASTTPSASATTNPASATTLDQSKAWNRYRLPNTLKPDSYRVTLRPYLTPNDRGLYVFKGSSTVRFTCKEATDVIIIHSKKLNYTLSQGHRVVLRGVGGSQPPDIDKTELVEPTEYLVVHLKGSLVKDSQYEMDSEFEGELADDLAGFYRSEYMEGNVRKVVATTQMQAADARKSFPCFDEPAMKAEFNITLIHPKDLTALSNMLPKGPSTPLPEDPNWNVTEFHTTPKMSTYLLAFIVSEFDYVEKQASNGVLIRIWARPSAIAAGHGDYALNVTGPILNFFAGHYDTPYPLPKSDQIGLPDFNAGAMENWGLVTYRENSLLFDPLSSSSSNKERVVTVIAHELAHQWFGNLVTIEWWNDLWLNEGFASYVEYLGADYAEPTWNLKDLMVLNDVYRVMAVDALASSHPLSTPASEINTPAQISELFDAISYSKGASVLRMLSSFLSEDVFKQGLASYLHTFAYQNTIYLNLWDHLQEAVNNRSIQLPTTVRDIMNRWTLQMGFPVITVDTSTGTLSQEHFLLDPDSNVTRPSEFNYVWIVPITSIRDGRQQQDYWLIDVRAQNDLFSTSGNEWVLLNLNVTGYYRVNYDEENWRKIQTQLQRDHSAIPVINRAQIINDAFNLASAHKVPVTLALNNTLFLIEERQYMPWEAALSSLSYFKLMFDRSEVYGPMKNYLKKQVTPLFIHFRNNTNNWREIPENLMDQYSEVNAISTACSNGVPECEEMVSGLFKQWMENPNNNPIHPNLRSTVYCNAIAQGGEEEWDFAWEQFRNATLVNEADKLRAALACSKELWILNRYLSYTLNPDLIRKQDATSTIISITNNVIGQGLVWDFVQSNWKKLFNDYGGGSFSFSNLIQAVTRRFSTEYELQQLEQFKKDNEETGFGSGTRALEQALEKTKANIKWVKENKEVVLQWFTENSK

Mus musculus [4] = experiment: Toxicity in mouse H22 cells xenografted Kunming mouse assessed as change in body weight at 90 mg/kg, po qd for 19 days; format: organism-based; parameters: dose 90 mg/kg, route oral; settings: in vivo, 456 h
Mus musculus [5] = experiment: Toxicity in mouse H22 cells xenografted Kunming mouse assessed as signs of organ toxicity at 90 mg/kg, po qd for 19 days; format: organism-based; parameters: dose 90 mg/kg, route oral; settings: in vivo, 456 h
MDA-MB-231 [6] = experiment: Antitumor activity against human MDA-MB-231 cells xenografted in BALB/c nu mouse assessed as tumor growth inhibition at 90 mg/kg, ip qd for 19 days relative to control; format: functional; settings: route intraperitoneal; for inhibition in vivo at 90 mg/kg: Mus musculus, MDA-MB-231, ip, 456 h, read-out: TGI
MDA-MB-231 [7] = experiment: Cell cycle arrest in human MDA-MB-231 cells assessed as accumulation at G1 phase at 1 uM after 48 hrs using propidium iodide staining by flow cytometric analysis; format: functional, cell-based
In short: (§1)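 MDA-MB-231 cells were seeded at 4 × 10^5 per well and incubated overnight, then treated for 48 h. Cells were fixed overnight in 70% ethanol phosphate buffer and washed twice with PBS. They were treated with DNase-free RNase A (1 mg/mL) for 30 min, then stained with propidium iodide for 30 min in the dark at room temperature. DNA content was read by FACScan flow cytometry.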

MDA-MB-231 [8] = experiment: Cell cycle arrest in human MDA-MB-231 cells assessed as accumulation at G2 phase at 5 uM after 48 hrs using propidium iodide staining by flow cytometric analysis; format: functional, cell-based; in short: as §1

Sequence of 72 kDa type IV collagenase (Homo sapiens) (P08253 110-660 limits assumed): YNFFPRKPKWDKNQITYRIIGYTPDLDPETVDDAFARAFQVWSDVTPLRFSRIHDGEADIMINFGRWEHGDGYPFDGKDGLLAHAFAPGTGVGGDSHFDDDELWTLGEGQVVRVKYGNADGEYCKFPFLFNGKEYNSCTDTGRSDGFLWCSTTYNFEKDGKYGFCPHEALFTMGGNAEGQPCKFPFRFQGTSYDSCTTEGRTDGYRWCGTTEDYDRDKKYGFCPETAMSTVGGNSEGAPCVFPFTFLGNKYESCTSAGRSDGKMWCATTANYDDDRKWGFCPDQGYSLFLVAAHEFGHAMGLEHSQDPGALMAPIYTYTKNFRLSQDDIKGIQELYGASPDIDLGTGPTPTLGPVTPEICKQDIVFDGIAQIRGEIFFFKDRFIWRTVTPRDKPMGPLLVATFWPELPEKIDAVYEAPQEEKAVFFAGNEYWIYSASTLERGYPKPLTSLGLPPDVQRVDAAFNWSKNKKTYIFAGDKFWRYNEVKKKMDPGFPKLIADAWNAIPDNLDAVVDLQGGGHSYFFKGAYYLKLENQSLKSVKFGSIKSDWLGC

| inhibition [1] | inhibition [3] | Compound | Activity (H22) | Activity (Mus musculus [2]) | Activity (Mus musculus [4]) | Activity (Mus musculus [5]) | inhibition in vivo at 90 mg/kg (MDA-MB-231 [6]) [%] | T/C (MDA-MB-231 [6]) [%] | Activity (MDA-MB-231 [7]) | Activity (MDA-MB-231 [8]) |
| --- | --- | --- | --- | --- | --- | --- | --- | --- | --- | --- |
| inactive | Active | CC[C@H](C)[C@H](NC(=O)OC(C)(C)C)C(=O)N1Cc2cc(OCC(=O)NO)ccc2C[C@H]1C(=O)Nc1ccc(OC)cc1 | Active | Non-toxic | Non-toxic | Non-toxic | 40 | 63 |  |  |
| inactive | Active | CC[C@H](C)[C@@H](CN1Cc2cc(OCC(=O)NO)ccc2C[C@H]1C(=O)Nc1ccc(OC)cc1)NC(=O)OC(C)(C)C | Active | Non-toxic | Non-toxic | Non-toxic | 55 | 47 |  |  |
| inactive |  | O=C(CCCCCCC(=O)Nc1ccccc1)NO | inactive |  |  |  |  |  | Active | Active |
| inactive | Active | CC[C@H](C)[C@@H](CN1Cc2cc(OCC(=O)NO)ccc2C[C@H]1C(=O)Nc1ccc(OC)cc1)NC(=O)CC(C)(C)C | Active | Non-toxic | Non-toxic | Non-toxic | -9 | 87 |  |  |
